From ChEMBL document CHEMBL1949515, “Regioselective synthesis and antimicrobial activities of some novel aryloxyacetic acid derivatives” (2012)
Converted amounts (≈) assume the structure as drawn. The source made the active and inactive calls. The rule behind the calls is not given here.

Legend:
Escherichia coli [1] = test: Antibacterial activity against Escherichia coli ATCC 25922 after 24 hrs by two fold serial dilution method; type: functional; settings: ATCC 25922, 24 h
Outline: (§1)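 MIC determined by two-fold serial dilution in the appropriate nutrient broth, only for compounds that gave sizeable inhibition zones in the well diffusion screen. Final concentrations stepped down by halves from 66 (66, 33, 16.5 …).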

Staphylococcus aureus [2] = test: microbe, parasite or virus in culture; settings: ATCC 29213, 24 h, read-out: DIZ
Staphylococcus aureus [3] = test: Antibacterial activity against Staphylococcus aureus ATCC 29213 after 24 hrs by two fold serial dilution method; type: functional; settings: ATCC 29213, 24 h; outline: as §1
Klebsiella pneumoniae [4] = test: microbe, parasite or virus in culture; settings: ATCC 13883, 24 h, read-out: DIZ
Priestia megaterium [5] = test: Antibacterial activity against Bacillus megaterium after 24 hrs by two fold serial dilution method; type: functional; outline: as §1
Micrococcus luteus [6] = test: Antibacterial activity against Sarcina lutea after 24 hrs by two fold serial dilution method; type: functional; outline: as §1
Bacillus subtilis [7] = test: Antibacterial activity against Bacillus subtilis ATCC 6633 after 24 hrs by two fold serial dilution method; type: functional; settings: ATCC 6633, 24 h; outline: as §1
Priestia megaterium [8] = test: Antibacterial activity against Bacillus megaterium at 50 ug/ml after 24 hrs by agar well diffusion method; type: functional; settings: read-out: DIZ
Pseudomonas aeruginosa [9] = test: Antibacterial activity against Pseudomonas aeruginosa ATCC 27953 after 24 hrs by two fold serial dilution method; type: functional; settings: ATCC 27953, 24 h; outline: as §1
Micrococcus luteus [10] = test: Antibacterial activity against Sarcina lutea at 50 ug/ml after 24 hrs by agar well diffusion method; type: functional; settings: read-out: DIZ
Bacillus subtilis [11] = test: microbe, parasite or virus in culture; settings: ATCC 6633, 24 h, read-out: DIZ
Mycolicibacterium phlei [12] = test: Antibacterial activity against Mycobacterium phlei after 24 hrs by two fold serial dilution method; type: functional; outline: as §1
Pseudomonas aeruginosa [13] = test: microbe, parasite or virus in culture; settings: ATCC 27953, 24 h, read-out: DIZ
Mycolicibacterium phlei [14] = test: Antibacterial activity against Mycobacterium phlei at 50 ug/ml after 24 hrs by agar well diffusion method; type: functional; settings: read-out: DIZ
Outline: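 Agar well diffusion. Plates were seeded with bacterial suspension at 1 × 10⁸ CFU/mL spread on nutrient agar. Wells received compound solution made as a 100 mg/mL DMSO stock. Plates were incubated 24 h at 37 °C. Read-out was inhibition zone diameter (mm), run in triplicate and averaged. Ciprofloxacin was the reference.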

Klebsiella pneumoniae [15] = test: Antibacterial activity against Klebsiella pneumoniae ATCC 13883 after 24 hrs by two fold serial dilution method; type: functional; settings: ATCC 13883, 24 h; outline: as §1
Bacillus subtilis [16] = test: Antibacterial activity against Bacillus subtilis ATCC 6633 after 24 hrs by agar well diffusion method; type: functional
Outline: (§2)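 Agar well diffusion on nutrient agar seeded with bacterial suspension at 1 × 10⁸ CFU/mL. Wells received compound solution from a stock of 100 mg per mL DMSO. Plates incubated 24 h at 37 °C. Read-out is inhibition zone diameter (mm), done in triplicate and averaged.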

Saccharomyces cerevisiae [17] = test: Antifungal activity against Saccharomyces cerevisiae by two fold serial dilution method; type: functional; outline: as §1
Klebsiella pneumoniae [18] = test: Antibacterial activity against Klebsiella pneumoniae ATCC 13883 after 24 hrs by agar well diffusion method; type: functional; outline: as §2
Pseudomonas aeruginosa [19] = test: Antibacterial activity against Pseudomonas aeruginosa ATCC 27953 after 24 hrs by agar well diffusion method; type: functional; outline: as §2
Escherichia coli [20] = test: Antibacterial activity against Escherichia coli ATCC 25922 after 24 hrs by agar well diffusion method; type: functional; outline: as §2
Priestia megaterium [21] = test: Antibacterial activity against Bacillus megaterium after 24 hrs by agar well diffusion method; type: functional; outline: as §2
Saccharomyces cerevisiae [22] = test: Antifungal activity against Saccharomyces cerevisiae after 48 hrs by agar well diffusion method; type: functional
Outline: (§3)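 Fungal agar well diffusion on Sabouraud dextrose agar seeded at 1 × 10⁶ CFU/mL. Wells received compound solution from a 100 mg per mL DMSO stock. Incubation 48 h at 28 °C. Inhibition zone diameter (mm) measured in triplicate and averaged.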

Candida albicans [23] = test: Antifungal activity against Candida albicans NRRL Y-477 by two fold serial dilution method; type: functional; outline: as §1
Staphylococcus aureus [24] = test: Antibacterial activity against Staphylococcus aureus ATCC 29213 after 24 hrs by agar well diffusion method; type: functional; outline: as §2
Candida albicans [25] = test: Antifungal activity against Candida albicans NRRL Y-477 after 48 hrs by agar well diffusion method; type: functional; outline: as §3
Micrococcus luteus [26] = test: Antibacterial activity against Sarcina lutea after 24 hrs by agar well diffusion method; type: functional; outline: as §2
Mycolicibacterium phlei [27] = test: Antibacterial activity against Mycobacterium phlei after 24 hrs by agar well diffusion method; type: functional; outline: as §2
Saccharomyces cerevisiae [28] = test: Antifungal activity against Saccharomyces cerevisiae at 50 ug/ml after 48 hrs by agar well diffusion method; type: functional; settings: read-out: DIZ
Outline: (§4)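 Fungal agar well diffusion. Plates were seeded with 1 × 10⁶ CFU/mL fungal suspension on Sabouraud dextrose agar. Wells were filled with compound solution from a 100 mg/mL DMSO stock. Plates were incubated 48 h at 28 °C. The mean inhibition zone diameter (mm) was taken from triplicate runs. Ketoconazole was the standard.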

Candida albicans [29] = test: Antifungal activity against Candida albicans NRRL Y-477 at 50 ug/ml after 48 hrs by agar well diffusion method; type: functional; settings: NRRL Y-477, 48 h, read-out: DIZ; outline: as §4

SMILES	MIC (Escherichia coli [1]) [µg/mL]	MIC (Priestia megaterium [5]) [µg/mL]	MIC (Bacillus subtilis [7]) [µg/mL]	MIC (Klebsiella pneumoniae [15]) [µg/mL]	MIC (Saccharomyces cerevisiae [17]) [µg/mL]	MIC (Candida albicans [23]) [µg/mL]	diameter of the inhibition zone (DIZ) (Bacillus subtilis [16])	diameter of the inhibition zone (DIZ) (Klebsiella pneumoniae [18]) [mm]	diameter of the inhibition zone (DIZ) (Pseudomonas aeruginosa [19])	diameter of the inhibition zone (DIZ) (Escherichia coli [20])	diameter of the inhibition zone (DIZ) (Priestia megaterium [21])	diameter of the inhibition zone (DIZ) (Saccharomyces cerevisiae [22]) [mm]	diameter of the inhibition zone (DIZ) (Staphylococcus aureus [24])	diameter of the inhibition zone (DIZ) (Candida albicans [25])	diameter of the inhibition zone (DIZ) (Micrococcus luteus [26])	diameter of the inhibition zone (DIZ) (Mycolicibacterium phlei [27])	other results
O=C(O)c1cn(C2CC2)c2cc(N3CCNCC3)c(F)cc2c1=O [CIPROFLOXACIN]	16.5 (≈ 49.8 µM)	8.25 (≈ 24.9 µM)	8.25 (≈ 24.9 µM)	16.5 (≈ 49.8 µM)													zone of inhibition at 50 µg/mL (Staphylococcus aureus [2]): 20 mm; MIC (Staphylococcus aureus [3]): 8.25 µg/mL (≈ 24.9 µM); zone of inhibition at 50 µg/mL (Klebsiella pneumoniae [4]): 25 mm; MIC (Micrococcus luteus [6]): 16.5 µg/mL (≈ 49.8 µM); zone of inhibition at 50 µg/mL (Priestia megaterium [8]): 24 mm; MIC (Pseudomonas aeruginosa [9]): 16.5 µg/mL (≈ 49.8 µM); zone of inhibition at 50 µg/mL (Micrococcus luteus [10]): 20 mm; zone of inhibition at 50 µg/mL (Bacillus subtilis [11]): 22 mm; MIC (Mycolicibacterium phlei [12]): 16.5 µg/mL (≈ 49.8 µM); zone of inhibition at 50 µg/mL (Pseudomonas aeruginosa [13]): 24 mm; zone of inhibition at 50 µg/mL (Mycolicibacterium phlei [14]): 22 mm
O=C(COc1ccc2ccccc2c1)NNCC(=O)Nc1nccs1		8.25 (≈ 23.1 µM)	66 (≈ 185 µM)	33 (≈ 92.6 µM)	16.5 (≈ 46.3 µM)	66 (≈ 185 µM)	18 mm	23	inactive	inactive	22 mm	22	inactive	20 mm	inactive	inactive	
O=C(COc1ccc2ccccc2c1)NN/C=C(\NNC(=O)COc1ccc2ccccc2c1)c1cc2ccccc2oc1=O		16.5 (≈ 27.5 µM)	66 (≈ 110 µM)	33 (≈ 54.9 µM)	16.5 (≈ 27.5 µM)	66 (≈ 110 µM)	18 mm	21	inactive	inactive	20 mm	21	inactive	20 mm	inactive	inactive	
CC(=N/NC(=O)COc1ccc(Cl)cc1Cl)/C(=N\Nc1ccc(Cl)cc1)S(=O)(=O)c1ccccc1	4.12 (≈ 7.45 µM)	8.25 (≈ 14.9 µM)	8.25 (≈ 14.9 µM)	16.5 (≈ 29.8 µM)	4.12 (≈ 7.45 µM)	4.12 (≈ 7.45 µM)	29 mm	28	28 mm	30 mm	32 mm	32	27 mm	30 mm	26 mm	30 mm	MIC (Staphylococcus aureus [3]): 8.25 µg/mL (≈ 14.9 µM); MIC (Micrococcus luteus [6]): 8.25 µg/mL (≈ 14.9 µM); MIC (Pseudomonas aeruginosa [9]): 16.5 µg/mL (≈ 29.8 µM); MIC (Mycolicibacterium phlei [12]): 4.12 µg/mL (≈ 7.45 µM)
CC(=O)N1CCN(c2ccc(OCC3COC(Cn4ccnc4)(c4ccc(Cl)cc4Cl)O3)cc2)CC1 (centres undefined) [KETOCONAZOLE]					4.12 (≈ 7.76 µM)	8.25 (≈ 15.5 µM)											zone of inhibition at 50 µg/mL (Saccharomyces cerevisiae [28]): 23 mm; zone of inhibition at 50 µg/mL (Candida albicans [29]): 22 mm

Second part, led by results:

MIC (Escherichia coli [1]) [µg/mL]	MIC (Priestia megaterium [5]) [µg/mL]	MIC (Bacillus subtilis [7]) [µg/mL]	MIC (Klebsiella pneumoniae [15]) [µg/mL]	MIC (Saccharomyces cerevisiae [17]) [µg/mL]	MIC (Candida albicans [23]) [µg/mL]	SMILES	diameter of the inhibition zone (DIZ) (Bacillus subtilis [16])	diameter of the inhibition zone (DIZ) (Klebsiella pneumoniae [18]) [mm]	diameter of the inhibition zone (DIZ) (Pseudomonas aeruginosa [19])	diameter of the inhibition zone (DIZ) (Escherichia coli [20])	diameter of the inhibition zone (DIZ) (Priestia megaterium [21])	diameter of the inhibition zone (DIZ) (Saccharomyces cerevisiae [22]) [mm]	diameter of the inhibition zone (DIZ) (Staphylococcus aureus [24])	diameter of the inhibition zone (DIZ) (Candida albicans [25])	diameter of the inhibition zone (DIZ) (Micrococcus luteus [26])	diameter of the inhibition zone (DIZ) (Mycolicibacterium phlei [27])	other results
	16.5 (≈ 33.5 µM)	66 (≈ 134 µM)	33 (≈ 67 µM)	8.25 (≈ 16.7 µM)	33 (≈ 67 µM)	CC(=N/NC(=O)COc1ccc(Cl)cc1Cl)/C(Cl)=N\Nc1ccc(Br)cc1	18 mm	20	inactive	inactive	22 mm	27	inactive	21 mm	inactive	inactive	
8.25 (≈ 15.4 µM)	16.5 (≈ 30.8 µM)	33 (≈ 61.7 µM)	16.5 (≈ 30.8 µM)	8.25 (≈ 15.4 µM)	8.25 (≈ 15.4 µM)	CC(=N\NC(=O)COc1ccc2ccccc2c1)/C(=N\Nc1ccc(Cl)cc1)S(=O)(=O)c1ccccc1	20 mm	24	26 mm	28 mm	23 mm	30	23 mm	24 mm	inactive	inactive	MIC (Staphylococcus aureus [3]): 16.5 µg/mL (≈ 30.8 µM); MIC (Pseudomonas aeruginosa [9]): 16.5 µg/mL (≈ 30.8 µM)
			16.5 (≈ 31.6 µM)	4.12 (≈ 7.9 µM)		CC(=N/NC(=O)COc1ccc(Cl)cc1Cl)/C(=N\Nc1ccc(Cl)cc1)Sc1ccccc1	inactive	24	inactive	inactive	inactive	28	inactive	inactive	inactive	13 mm	
16.5 (≈ 38.4 µM)			16.5 (≈ 38.4 µM)	16.5 (≈ 38.4 µM)	33 (≈ 76.9 µM)	CC(=N/NC(=O)COc1ccc2ccccc2c1)/C(Cl)=N\Nc1ccc(Cl)cc1	inactive	24	inactive	21 mm	inactive	26	inactive	20 mm	inactive	16 mm	
	16.5 (≈ 29.1 µM)	66 (≈ 117 µM)	66 (≈ 117 µM)	33 (≈ 58.3 µM)	66 (≈ 117 µM)	CC(=N/NC(=O)COc1ccc(Cl)cc1Cl)/C(=N\Nc1ccc(Br)cc1)Sc1ccccc1	18 mm	18	inactive	inactive	20 mm	23	inactive	20 mm	20 mm	inactive	MIC (Micrococcus luteus [6]): 16.5 µg/mL (≈ 29.1 µM)
	16.5 (≈ 34.8 µM)	66 (≈ 139 µM)	33 (≈ 69.7 µM)	16.5 (≈ 34.8 µM)	33 (≈ 69.7 µM)	CC(=N/NC(=O)COc1ccc2ccccc2c1)/C(Cl)=N\Nc1ccc(Br)cc1	18 mm	21	inactive	inactive	21 mm	24	inactive	21 mm	inactive	inactive	
	16.5 (≈ 36.8 µM)	66 (≈ 147 µM)	33 (≈ 73.6 µM)	16.5 (≈ 36.8 µM)	66 (≈ 147 µM)	CC(=N/NC(=O)COc1ccc(Cl)cc1Cl)/C(Cl)=N\Nc1ccc(Cl)cc1	18 mm	21	inactive	inactive	20 mm	24	inactive	18 mm	inactive	15 mm	
